Laboratory results as given in ChEMBL document CHEMBL5247575 (J Med Chem, 2018).
In brackets after ≈: the same amount, converted by molar mass.

What was measured:
Escherichia coli = experiment: Antibacterial activity against Escherichia coli DH10B transfected with pBC SK (-) OXA-48 by broth microdilution method; type: functional
Klebsiella pneumoniae [1] = experiment: Antibacterial activity against Klebsiella pneumoniae 660/1568 producing KPC-3 by broth microdilution method; type: functional
Klebsiella pneumoniae [2] = experiment: Antibacterial activity against Klebsiella pneumoniae 977/1916 producing KPC-3 by broth microdilution method; type: functional
Acinetobacter baumannii [3] = experiment: Antibacterial activity against Acinetobacter baumannii PR476 producing OXA-24/40 by broth microdilution method; type: functional
Acinetobacter baumannii [4] = experiment: Antibacterial activity against ADC deleted Acinetobacter baumannii transfected with pWH1266 producing OXA-24/40 by broth microdilution method; type: functional
Acinetobacter baumannii [5] = experiment: Antibacterial activity against Acinetobacter baumannii NCTC 13301 producing OXA-23/51 infected in sc dosed Swiss albino mouse administered 1 hr post infection and measured upto 7 days; type: functional; settings: for ED90 / ED50: NCTC 13301, 168 h, time <= 7 day; for ED50: read-out: PD50
How it was run: (§1)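 Peritonitis model: male and female Swiss albino mice infected intraperitoneally with 3.5×10^5 to 3×10^6 CFU/mouse in 5% hog gastric mucin (lethal to untreated mice within 24 h). […] Survival followed 7 days; PD50/PD90 by probit analysis.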

Acinetobacter baumannii [6] = experiment: Antibacterial activity against Acinetobacter baumannii SL04 producing OXA-23/51 infected in Swiss mouse model of neutropenic lung infection
Acinetobacter baumannii [7] = experiment: Antibacterial activity against Acinetobacter baumannii SL46 producing OXA-23/51 infected in sc dosed Swiss albino mouse administered 1 hr post infection and measured upto 7 days; settings: SL46, 168 h
Acinetobacter baumannii [8] = experiment: Antibacterial activity against Acinetobacter baumannii NCTC 13303 producing OXA-26/51 infected in sc dosed Swiss albino mouse administered 1 hr post infection and measured upto 7 days; settings: NCTC 13303, 168 h; for ED50: read-out: PD50
Acinetobacter baumannii [9] = experiment: Antibacterial activity against Acinetobacter baumannii NCTC 13303 producing OXA-26/51 infected in sc dosed Swiss albino mouse administered 1 hr post infection and measured upto 7 days; type: functional; settings: NCTC 13303, 168 h, time <= 7 day; how it was run: as §1
Acinetobacter baumannii [10] = experiment: Antibacterial activity against Acinetobacter baumannii SL46 producing OXA-23/51 infected in sc dosed Swiss albino mouse administered 1 hr post infection and measured upto 7 days; type: functional; settings: SL46, 168 h, time <= 7 day; how it was run: as §1
Acinetobacter baumannii [11] = experiment: Antibacterial activity against Acinetobacter baumannii SL04 producing OXA-23/51 infected in Swiss mouse model of neutropenic lung infection assessed as reduction in log10CFU at 50 mg/kg

| Compound | MIC (Acinetobacter baumannii [3]) [µg/mL] | ED90 (Acinetobacter baumannii [5]) [mg/kg] | ED50 (Acinetobacter baumannii [5]) [mg/kg] | MIC (Acinetobacter baumannii [6]) [µg/mL] | ED90 (Acinetobacter baumannii [8]) [mg/kg] | ED50 (Acinetobacter baumannii [8]) [mg/kg] | also measured |
| --- | --- | --- | --- | --- | --- | --- | --- |
| C[C@@H](O)[C@H]1C(=O)N2C(C(=O)O)=C(S[C@@H]3CN[C@H](C(=O)N(C)C)C3)[C@H](C)[C@H]12 [MEROPENEM] | 0.25 (≈ 0.652 µM) | 25 | 25 | 64 (≈ 167 µM) | 50 | 50 | MIC (Escherichia coli): 8 µg/mL (≈ 20.9 µM); MIC (Klebsiella pneumoniae [1]): 2 µg/mL (≈ 5.22 µM); MIC (Klebsiella pneumoniae [2]): 1 µg/mL (≈ 2.61 µM); MIC (Acinetobacter baumannii [4]): > 16 µg/mL; ED90 (Acinetobacter baumannii [7]): 50 mg/kg; ED50 (Acinetobacter baumannii [7]; read-out: PD50): 50 mg/kg |
| COLISTIN | – | – | – | – | – | – | PD50 (Acinetobacter baumannii [5]; time <= 7.0 day): 16.6 mg/kg |
| C[C@@H](O)[C@H]1C(=O)N2C(C(=O)O)=C(SCCNC=N)C[C@H]12 [IMIPENEM ANHYDROUS] | – | – | – | 64 (≈ 214 µM) | – | – | – |
| CN(C)c1cc(NC(=O)CNC(C)(C)C)c(O)c2c1C[C@H]1C[C@H]3[C@H](N(C)C)C(O)=C(C(N)=O)C(=O)[C@@]3(O)C(O)=C1C2=O [TIGECYCLINE] | – | > 6.25 | > 6.25 | 4 (≈ 6.83 µM) | > 6.25 | > 6.25 | – |
| CO/N=C(\C(=O)N[C@@H]1C(=O)N2C(C(=O)[O-])=C(C[N+]3(C)CCCC3)CS[C@H]12)c1csc(N)n1 | 1 (≈ 2.08 µM) | > 100 | > 100 | – | – | – | ED90 (Acinetobacter baumannii [9]): 50 mg/kg; ED50 (Acinetobacter baumannii [9]; read-out: PD50): 50 mg/kg; ED90 (Acinetobacter baumannii [10]): 50 mg/kg; ED50 (Acinetobacter baumannii [10]; read-out: PD50): 50 mg/kg; Activity (Acinetobacter baumannii [11]): 0.98 log10CFU |
